Measured values published in ChEMBL document CHEMBL2169861, “Synthesis and biological evaluation of novel unsaturated carboxysteroids as human 5α-reductase inhibitors: a legitimate approach” (Eur J Med Chem, 2012).

Tests used:
[1] = target: T1, 3-oxo-5-alpha-steroid 4-dehydrogenase 1 (Homo sapiens) (UniProt P18405); assay: Inhibition of human type-1 5-alpha reductase expressed in HEK293 cells using [3H]-androstenedione as substrate at 10 uM after 30 mins by HPLC analysis; assay type: cell-based
T1 sequence (whole entry): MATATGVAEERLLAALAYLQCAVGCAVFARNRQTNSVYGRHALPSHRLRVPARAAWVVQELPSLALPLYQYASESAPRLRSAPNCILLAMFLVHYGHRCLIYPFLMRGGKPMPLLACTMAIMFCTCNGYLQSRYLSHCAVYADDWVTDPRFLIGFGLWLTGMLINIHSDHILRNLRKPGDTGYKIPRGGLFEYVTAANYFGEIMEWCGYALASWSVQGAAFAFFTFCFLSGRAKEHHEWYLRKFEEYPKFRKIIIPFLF
Summary of the method: (§1)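 Lysates of 80% confluent HEK293 cells stably expressing human type I or type II cDNA (pRcCMV), sonicated in 300 mM saccharose, 5 mM Tris-HCl, 0.1 mM EDTA. Final 500 nM androstenedione with [3H]androstenedione, NADPH-regenerating system (0.55 mM NADP, 5 mM glucose-6-phosphate, G6PDH), 2% DMSO; 30 min, 37 °C. Ether-extracted; conversion quantified by radio-HPLC on C8.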

[2] = target: T2, 3-oxo-5-alpha-steroid 4-dehydrogenase 2 (Homo sapiens) (UniProt P31213); assay: Inhibition of human type-2 5-alpha reductase expressed in HEK293 cells using [3H]-androstenedione as substrate at 10 uM after 30 mins by HPLC analysis; assay type: cell-based; summary of the method: as §1
T2 sequence (whole entry): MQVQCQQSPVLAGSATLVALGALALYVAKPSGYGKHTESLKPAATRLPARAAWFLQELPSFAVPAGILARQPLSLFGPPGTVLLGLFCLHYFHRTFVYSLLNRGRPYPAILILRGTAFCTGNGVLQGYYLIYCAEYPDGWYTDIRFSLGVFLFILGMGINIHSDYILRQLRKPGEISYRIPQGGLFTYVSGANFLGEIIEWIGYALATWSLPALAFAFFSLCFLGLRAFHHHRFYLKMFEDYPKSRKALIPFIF

[3] = test system: Rattus norvegicus; assay: Anti-benign prostatic hyperplasia activity in Wistar rat assessed as reduction of seminal vesicle weight gain per 100 gram of body weight at 1 mg/kg, po qd for 14 days measured on day 15; assay type: functional
Summary of the method: (§2)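 Mature male Wistar rats, acclimatised one month, dosed orally once daily for 14 days with suspension in 0.50% carboxymethylcellulose at 5 ml/kg; vehicle controls; 5 rats/group. Killed under ether on day 15, 24 h after last dose; organs dissected free of fat and connective tissue, weighed, expressed per 100 g body weight. Mean ± SEM; one-way ANOVA with Dunnett's test.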

[4] = test system: Rattus norvegicus; assay: Anti-benign prostatic hyperplasia activity in Wistar rat assessed as reduction of adrenal weight gain per 100 gram of body weight at 1 mg/kg, po qd for 14 days measured on day 15; assay type: functional; summary of the method: as §2
[5] = test system: Rattus norvegicus; assay: Anti-benign prostatic hyperplasia activity in Wistar rat assessed as reduction of vas deferens weight gain at 1 mg/kg, po qd for 14 days measured on day 15; assay type: functional; set-up: scale not given: the % may be the effect or the level left; summary of the method: as §2
[6] = test system: Rattus norvegicus; assay: Anti-benign prostatic hyperplasia activity in Wistar rat assessed as reduction of dorsal prostate weight gain at 1 mg/kg, po qd for 14 days measured on day 15; assay type: functional, Prostate gland; set-up: scale not given: the % may be the effect or the level left; summary of the method: as §2
[7] = test system: Rattus norvegicus; assay: Anti-benign prostatic hyperplasia activity in Wistar rat assessed as reduction of epididymis weight gain at 1 mg/kg, po qd for 14 days measured on day 15; assay type: functional; set-up: scale not given: the % may be the effect or the level left; summary of the method: as §2
[8] = test system: Rattus norvegicus; assay: Anti-benign prostatic hyperplasia activity in Wistar rat assessed as reduction of testis weight gain per 100 gram of body weight at 1 mg/kg, po qd for 14 days measured on day 15; assay type: functional; summary of the method: as §2
[9] = test system: Rattus norvegicus; assay: Anti-benign prostatic hyperplasia activity in Wistar rat assessed as reduction of ventral prostate weight gain at 1 mg/kg, po qd for 14 days measured on day 15; assay type: functional, Prostate gland; set-up: scale not given: the % may be the effect or the level left; summary of the method: as §2
[10] = target: T1, 3-oxo-5-alpha-steroid 4-dehydrogenase 1 (Homo sapiens); assay: Inhibition of human type-1 5-alpha reductase expressed in HEK293 cells using [3H]-androstenedione as substrate at 2 uM after 30 mins by HPLC analysis; assay type: cell-based; summary of the method: as §1
[11] = test system: Rattus norvegicus; assay: Anti-benign prostatic hyperplasia activity in Wistar rat assessed as reduction of liver weight gain per 100 gram of body weight at 1 mg/kg, po qd for 14 days measured on day 15; assay type: functional; summary of the method: as §2
[12] = test system: Rattus norvegicus; assay: Anti-benign prostatic hyperplasia activity in Wistar rat assessed as reduction of body weight gain at 1 mg/kg, po qd for 14 days measured on day 15; assay type: functional; set-up: scale not given: the % may be the effect or the level left; summary of the method: as §2
[13] = test system: Rattus norvegicus; assay: Toxicity in Wistar rat assessed as mortality at 1 mg/kg, po qd for 14 days measured on day 15; assay type: organism-based; set-up: dose 1 mg/kg, route oral; details: in vivo, 336 h
Summary of the method: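 Mature male Wistar rats, acclimatised one month, dosing begun after 9 weeks. Compound suspended in 0.50% carboxymethylcellulose sodium and given orally at 5 ml/kg once daily for 14 days. Vehicle-only control group, 5 animals per group. Mortality recorded over treatment. Rats weighed and killed under ether anaesthesia on day 15, 24 h after the last dose.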

[14] = target: T3, 3-oxo-5-alpha-steroid 4-dehydrogenase 2 (Homo sapiens, UniProt P31213); assay: Inhibition of human type-2 5-alpha reductase expressed in HEK293 cells using [3H]-androstenedione as substrate after 30 mins by HPLC analysis; assay type: cell-based; summary of the method: as §1
T3 sequence (P31213 whole entry): T2 sequence (whole entry)

[15] = target: T2, 3-oxo-5-alpha-steroid 4-dehydrogenase 2 (Homo sapiens); assay: Inhibition of human type-2 5-alpha reductase expressed in HEK293 cells using [3H]-androstenedione as substrate at 2 uM after 30 mins by HPLC analysis; assay type: cell-based; summary of the method: as §1

Structure (SMILES) | inhibition [1] | inhibition [2] | Activity [3] | Activity [4] | Activity [5] | Activity [6] | Activity [7] | Activity [8] | Activity [9] | inhibition [10] | Activity [11] | Activity [12] | Activity [13] | IC50 [14] | inhibition [15]
C[C@]12CCC(C#N)=CC1=CC[C@@H]1[C@@H]2CC[C@@]2(C)[C@H]1CCC(=O)N2Cc1ccccc1 | 0% | 34.7% | – | – | – | – | – | – | – | – | – | – | – | – | –
CN1C(=O)CC[C@H]2[C@@H]3CC=C4C=C(C#N)CC[C@]4(C)[C@H]3CC[C@@]21C | 93% | 13.5% | 223.05 mg | 21.311 mg | 14.58% | -8.07% | 10.11% | 932.988 mg | 6.72% | 64% | 4.861 g | 6.767% | Non-toxic | – | –
C[C@]12CCC(Br)=CC1=CC[C@@H]1[C@@H]2CC[C@]2(C)NC(=O)CC[C@@H]12 | 34.5% | 45.6% | – | – | – | – | – | – | – | – | – | – | – | – | –
C[C@]12CCC(C#N)=CC1=CC[C@@H]1[C@@H]2CC[C@@]2(C)[C@H]1CCC(=O)N2CCC#N | 0% | 9.9% | – | – | – | – | – | – | – | – | – | – | – | – | –
CC(C)(C)NC(=O)[C@H]1CC[C@H]2[C@@H]3CC[C@H]4NC(=O)C=C[C@]4(C)[C@H]3CC[C@]12C [FINASTERIDE] | – | – | 105.51 mg | 16.575 mg | 14.45% | 45.32% | 14.4% | 1058.022 mg | 44.76% | – | 3.5097 g | 8.032% | Non-toxic | 30.3 nM | –
CC(=O)N1C(=O)CC[C@H]2[C@@H]3CC=C4C=C(C#N)CC[C@]4(C)[C@H]3CC[C@@]21C | 2.2% | 23.2% | – | – | – | – | – | – | – | – | – | – | – | – | –
C[C@]12CC[C@H]3[C@@H](CC=C4C=C(C(=O)O)CC[C@@H]43)[C@@H]1CCC2=O | 82.1% | 100% | 167.37 mg | 15.019 mg | 34.8% | 15.62% | 29.88% | 926.533 mg | 22.56% | – | 3.078 g | 22.992% | Non-toxic | 213 nM | 89.5%
CN1C(=O)CC[C@H]2[C@@H]3CC=C4C=C(C(=O)O)CC[C@]4(C)[C@H]3CC[C@@]21C | 18.9% | 100% | 126.262 mg | 12.464 mg | 29.36% | 39.96% | 31.75% | 956.392 mg | 39.5% | – | 3.224 g | 6.517% | Non-toxic | 54.1 nM | 99%
CCOC(=O)CCN1C(=O)CC[C@H]2[C@@H]3CC=C4C=C(C(=O)O)CC[C@]4(C)[C@H]3CC[C@@]21C | 8.5% | 100% | 136.605 mg | 17.522 mg | 37.55% | 28.75% | 25.41% | 1075.498 mg | 33.86% | – | 3.542 g | 15.618% | Non-toxic | 26.5 nM | 100%
C=CCN1C(=O)CC[C@H]2[C@@H]3CC=C4C=C(C(=O)O)CC[C@]4(C)[C@H]3CC[C@@]21C | 0.4% | 100% | 149.399 mg | 17.967 mg | 27.89% | 31.25% | 24.75% | 1094.935 mg | 35.34% | – | 3.168 g | 7.518% | Non-toxic | 72.8 nM | 99.7%
C[C@]12CCC(C#N)=CC1=CC[C@@H]1[C@@H]2CC[C@@]2(C)[C@H]1CCC(=O)N2C(=O)c1ccccc1 | 0% | 11.4% | – | – | – | – | – | – | – | – | – | – | – | – | –
C[C@]12CC[C@H]3[C@@H](CC=C4C=C(C#N)CC[C@@H]43)[C@@H]1CCC2=O | 0% | 1.2% | – | – | – | – | – | – | – | – | – | – | – | – | –
C=CCN1C(=O)CC[C@H]2[C@@H]3CC=C4C=C(C#N)CC[C@]4(C)[C@H]3CC[C@@]21C | 20.8% | 3.3% | – | – | – | – | – | – | – | – | – | – | – | – | –
C[C@]12CCC(C#N)=CC1=CC[C@@H]1[C@@H]2CC[C@]2(C)NC(=O)CC[C@@H]12 | 27.6% | 9.9% | – | – | – | – | – | – | – | – | – | – | – | – | –
CCN1C(=O)CC[C@H]2[C@@H]3CC=C4C=C(C(=O)O)CC[C@]4(C)[C@H]3CC[C@@]21C | 32.3% | 100% | 151.015 mg | 15.574 mg | 19.32% | 28.37% | 17.25% | 1128.214 mg | 39.35% | – | 2.91 g | 5.409% | Non-toxic | 22.1 nM | 100%
C[C@]12CCC(C(=O)O)=CC1=CC[C@@H]1[C@@H]2CC[C@]2(C)NC(=O)CC[C@@H]12 | 0% | 62.9% | 186.102 mg | 13.973 mg | 26.33% | 46.5% | 13.98% | 993.729 mg | 27.33% | – | 2.713 g | 8.323% | Non-toxic | – | –
CCN1C(=O)CC[C@H]2[C@@H]3CC=C4C=C(C#N)CC[C@]4(C)[C@H]3CC[C@@]21C | 56.1% | 48.9% | – | – | – | – | – | – | – | – | – | – | – | – | –
